Assays:
[1] = tested on: Human immunodeficiency virus 1; experiment: Antiviral activity against HIV1 NL4-3 infected in human TZM-GFP cells assessed as number of GFP positive cells incubated for 48 hrs by imaging reader; assay type: functional, organism-based; conditions: Human immunodeficiency virus 1, NL4-3, TZM
In short: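 TZM-GFP cells seeded 1 × 10^4/well and given increasing compound concentrations 24 h later; infected with HIV-1 NL4-3 (MOI = 1) after a further 24 h. Read-out after 48 h: GFP-positive cell counts (LTR-driven) versus DMSO controls. EC50 fitted as log(inhibitor) vs normalized response, variable slope, per experiment and averaged; mean ± SD, duplicates, at least two independent experiments.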

TZM = experiment: Cytotoxicity against human TZM-GFP cells incubated for 72 hrs by XTT assay; assay type: cell-based; conditions: tzm, 72 h
In short: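 TZM-GFP cells seeded at 1 × 10^4 per well and exposed continuously to increasing compound concentrations for 72 h. Viable cell number read by XTT proliferation kit. CC50 fitted as log(inhibitor) vs normalized response, variable slope, per independent assay and averaged. Run in duplicate, at least two independent experiments, reported as mean ± standard deviation.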

[2] = tested on: Human immunodeficiency virus 1; experiment: Binding affinity to covalently-crosslinked hexameric HIV1 capsid protein A14C/E45C/W184A/M185A mutant expressed in Escherichia coli BL21(DE3)RIL assessed as change in melting temperature at 20 uM incubated for 30 mins by thermal shift dye based fluorescence analysis
In short: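 Thermal shift: 15 μM CA121 in 50 mM sodium phosphate pH 8.0 with Sypro Orange and compound at 20 μM final or DMSO control. Heated 25 to 95 °C at 0.2 °C/10 s; fluorescence Ex 475–500, Em 520–590 nm. ΔTm = Tm(compound) − T0(DMSO) for CA hexamer melting.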

Compound	EC50 [1]	CC50 (TZM)	ΔTm [2]
CN(C(=O)[C@H](Cc1ccccc1)NC(=O)Cc1c[nH]c2ccccc12)c1cccnc1	> 20 µM	> 100 µM	-0.8 °C
CN(C(=O)[C@H](NC(=O)Cc1c[nH]c2ccccc12)c1ccccc1)c1ccccc1	> 20 µM	> 50 µM	1.5 °C
O=C(Cc1c[nH]c2ccccc12)N[C@@H](Cc1ccccc1)C(=O)Nc1nc2ccccc2[nH]1	> 20 µM	44 µM	-0.6 °C
Cc1c(CC(=O)N[C@@H](Cc2ccccc2)C(=O)N(C)c2ccc(Cl)cc2)c2ccccc2n1C(C)C	0.15 µM	14 µM	8.5 °C
Cc1[nH]c2ccccc2c1CC(=O)N[C@@H](Cc1ccccc1)C(=O)NC(c1ccccc1)c1ccccc1	> 20 µM	> 100 µM	0 °C
Cc1[nH]c2ccccc2c1CC(=O)N[C@@H](Cc1ccccc1)C(=O)Nc1ccc2ncsc2c1	10 µM	49 µM	1.4 °C
Cc1[nH]c2ccccc2c1CC(=O)N[C@@H](Cc1ccccc1)C(=O)N(C)c1cccnn1	3.7 µM	> 100 µM	3.2 °C
Cc1[nH]c2ccccc2c1CC(=O)N[C@@H](Cc1ccccc1)C(=O)N(C)c1cccnc1	> 20 µM	> 100 µM	0 °C
Cc1[nH]c2ccccc2c1CC(=O)N[C@@H](Cc1ccccc1)C(=O)Nc1cccc(C#N)c1	> 20 µM	> 100 µM	-0.5 °C
CCn1cc(CC(=O)N[C@@H](Cc2ccccc2)C(=O)N(C)c2cccc(F)c2)c2ccccc21	0.84 µM	31 µM	5.9 °C
O=C(Cc1c[nH]c2ccccc12)N[C@@H](Cc1ccccc1)C(=O)NCc1cccc2[nH]ccc12	> 20 µM	< 100 µM	0.5 °C
CCn1cc(CC(=O)N[C@@H](Cc2ccccc2)C(=O)N(C)c2ccc(Cl)cc2)c2ccccc21	0.25 µM	16 µM	8.6 °C
CCN(C(=O)[C@H](Cc1ccccc1)NC(=O)Cc1c(C)n(CC)c2ccccc12)c1ccccc1	0.56 µM	20 µM	10 °C
Cc1[nH]c2ccccc2c1CC(=O)N[C@@H](Cc1ccccc1)C(=O)Nc1cccnn1	> 20 µM	> 100 µM	0 °C
Cc1cc(N(C)C(=O)[C@H](Cc2ccccc2)NC(=O)Cc2c(C)[nH]c3ccccc23)n[nH]1	> 20 µM	< 100 µM	0 °C
CCN(C(=O)[C@H](Cc1ccccc1)NC(=O)Cc1c[nH]c2ccccc12)c1ccccc1	0.44 µM	70 µM	6.4 °C
CCn1c(C)c(CC(=O)N[C@@H](Cc2ccccc2)C(=O)N(C)c2cccc(F)c2)c2ccccc21	0.33 µM	20 µM	10.8 °C
O=C(Cc1c[nH]c2ccccc12)N[C@@H](Cc1ccccc1)C(=O)O	> 20 µM	> 50 µM	-0.6 °C
O=C(Cc1c[nH]c2ccccc12)N[C@@H](Cc1ccccc1)C(=O)NC(c1ccccc1)c1ccccc1	> 20 µM	> 100 µM	-1.6 °C
Cc1[nH]c2ccccc2c1CC(=O)N[C@@H](Cc1ccccc1)C(=O)NC12CC3CC(CC(C3)C1)C2	> 20 µM	> 100 µM	-0.8 °C
Cc1c(CC(=O)N[C@@H](Cc2ccccc2)C(=O)N(C)c2cccc(Cl)c2)c2ccccc2n1C(C)C	0.36 µM	14 µM	5.5 °C
CCN(C(=O)[C@H](Cc1ccccc1)NC(=O)Cc1cn(C(C)C)c2ccccc12)c1ccccc1	0.87 µM	15 µM	5.7 °C
CCn1cc(CC(=O)N[C@@H](Cc2ccccc2)C(=O)N(C)c2cccc(Cl)c2)c2ccccc21	2 µM	20 µM	5.8 °C
